Series [1] in a line: (§1) Drug metabolism in Sprague-Dawley rat liver microsomes after 30 mins by LC-ESI-MS analysis. Format: ADME. The conditions noted are these: Sprague-Dawley, liver microsomes. The method in brief:
(§2)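 2'-OH-TCC at 0.2, 0.5, 1, 2, 3, 5, 10 and 50 µM incubated with liver microsomes (alamethicin, MgCl2, saccharolactone, UDPGA; 37 °C), sampled at 5, 10, 15 and 30 min. Samples ≥5 µM diluted 1:9 in ACN; LC-ESI-MS. KM and vmax fitted from rate vs concentration; intrinsic clearance derived from these; mean and SD of three.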

Series [2] has as its system Liver microsome. The description is as §1. It is filed as ADME. The conditions noted are these: microsomes, 0.5 h. The method in brief: as §2
The nature of series [3]: Intrinsic clearance in cynomolgus monkey liver microsomes after 30 mins by LC-ESI-MS analysis. It is filed as ADME, Macaca fascicularis. The conditions noted are these: 0.5 h. The method in brief:
as §2
For orientation: Liver microsomes are vesicles of endoplasmic reticulum, rich in cytochrome P450 enzymes.

The nature of series [4]: Drug metabolism in B6C3F1 mouse liver microsomes assessed as N'-glucuronide-triclocarban formation incubated for 5 mins prior to UDPGA addition measured after 30 mins by LC-UV-ESI-MS/MS analysis. It is filed as ADME. The conditions noted are these: 0.5 h. The method in brief: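 TCC was incubated at 10 µM (2% DMSO) in 100 mM phosphate pH 7.4 with alamethicin-treated microsomes or Supersomes, 10 mM MgCl2 and 10 mM saccharolactone. After 5 min pre-incubation at 37 °C, UDPGA was added to start the reaction. Protein was raised up to 2 mg/mL. Samples were quenched in ACN with 1 µM DCC internal standard, centrifuged, and N-glucuronides detected by LC-ESI-MS/MS in SRM mode.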

Series [5] in a line: Drug metabolism in human kidney microsomes assessed as N-glucuronide-triclocarban formation incubated for 5 mins prior to UDPGA addition measured after 5 to 30 mins by LC-UV analysis. It is filed as ADME. An outline of the steps:
(§3)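 Pooled human kidney or liver microsomes (liver: 25 mixed-gender donors), 5 µg protein, in 200 µL 100 mM potassium phosphate pH 7.4. Alamethicin pre-treated on ice 15 min. Final 10 µM TCC (2% DMSO), with 10 mM MgCl2 and 10 mM saccharolactone, preincubated 5 min at 37 °C. Started with UDPGA (20 mM stock). Sampled at 5, 10, 15 and 30 min into ACN containing 1 µM DCC internal standard.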

The target in series [6] is T1, UDP-glucuronosyltransferase 2B17 (Homo sapiens, UniProt O75795).
T1 sequence (O75795 whole entry): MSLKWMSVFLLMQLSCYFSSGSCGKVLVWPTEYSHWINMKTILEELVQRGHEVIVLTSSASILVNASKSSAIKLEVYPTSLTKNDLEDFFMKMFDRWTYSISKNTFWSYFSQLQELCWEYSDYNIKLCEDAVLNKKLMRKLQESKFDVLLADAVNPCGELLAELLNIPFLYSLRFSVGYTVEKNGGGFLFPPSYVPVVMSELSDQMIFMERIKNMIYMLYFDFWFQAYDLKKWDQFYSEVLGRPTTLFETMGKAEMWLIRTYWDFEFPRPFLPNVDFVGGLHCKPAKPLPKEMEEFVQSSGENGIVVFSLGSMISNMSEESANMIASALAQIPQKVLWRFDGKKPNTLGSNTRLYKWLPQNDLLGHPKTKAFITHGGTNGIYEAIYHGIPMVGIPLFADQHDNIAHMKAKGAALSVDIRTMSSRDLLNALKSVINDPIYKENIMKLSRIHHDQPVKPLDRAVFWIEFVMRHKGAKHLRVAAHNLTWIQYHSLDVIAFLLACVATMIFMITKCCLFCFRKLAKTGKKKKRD
The experiment in a line: Drug metabolism assessed as human UGT2B17-mediated N-glucuronide-triclocarban formation expressed in baculovirus infected insect sf9 cells incubated for 5 mins prior to UDPGA addition measured after 5 to 30 mins by LC-UV analysis. Format: ADME. The method in brief:
(§4)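 Microsomes or UGT Supersomes (5 µg protein) were held 15 min on ice with alamethicin in 100 mM potassium phosphate pH 7.4. TCC was added at 10 µM (2% DMSO) with 10 mM MgCl2 and 10 mM saccharolactone, pre-warmed 5 min at 37 °C, then started with UDPGA. Samples at 5, 10, 15 and 30 min were quenched in ACN. Product was read by LC-UV at 265 nm; rate came from regression over time, three incubations.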

A short description of series [7]: Drug excretion in Sprague-Dawley rat urine assessed as 2'-O-glucuronide-triclocarban formation at 1 mg/kg, po by LC-MS analysis. Further details: dose 1 mg/kg, route oral. It is filed as ADME, organism-based. The conditions noted are these: in vivo.
Series [8] in a line: Drug metabolism in B6C3F1 mouse liver microsomes assessed as N'-glucuronide-triclocarban formation incubated for 5 mins prior to UDPGA addition measured after 5 to 30 mins by LC-UV analysis. It is filed as ADME. The method in brief: as §4
In series [9] the target is T2, UDP-glucuronosyltransferase 1A9 (Homo sapiens, UniProt O60656).
T2 sequence (O60656 whole entry): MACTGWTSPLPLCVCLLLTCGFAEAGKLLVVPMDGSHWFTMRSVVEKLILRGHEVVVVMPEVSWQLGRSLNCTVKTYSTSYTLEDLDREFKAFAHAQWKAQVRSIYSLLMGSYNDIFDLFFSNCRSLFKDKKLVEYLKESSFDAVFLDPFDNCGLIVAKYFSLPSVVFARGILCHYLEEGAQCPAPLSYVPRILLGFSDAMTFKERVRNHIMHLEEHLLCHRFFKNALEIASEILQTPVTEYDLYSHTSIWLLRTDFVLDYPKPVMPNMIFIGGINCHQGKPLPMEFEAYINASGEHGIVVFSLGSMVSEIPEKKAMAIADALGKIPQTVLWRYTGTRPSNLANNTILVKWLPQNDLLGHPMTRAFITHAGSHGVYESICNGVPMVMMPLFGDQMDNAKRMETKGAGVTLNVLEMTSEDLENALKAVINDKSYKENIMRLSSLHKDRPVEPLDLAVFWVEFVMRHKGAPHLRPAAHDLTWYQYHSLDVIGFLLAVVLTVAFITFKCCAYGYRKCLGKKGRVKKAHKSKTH
The experiment in a line: Drug metabolism assessed as human UGT1A9-mediated N'-glucuronide-triclocarban formation expressed in baculovirus infected insect sf9 cells incubated for 5 mins prior to UDPGA addition measured after 5 to 30 mins by LC-UV analysis. Format: ADME. An outline of the steps:
as §4

Series [10] addresses T1, UDP-glucuronosyltransferase 2B17. The experiment in a line: Drug metabolism assessed as human UGT2B17-mediated N'-glucuronide-triclocarban formation expressed in baculovirus infected insect sf9 cells incubated for 5 mins prior to UDPGA addition measured after 5 to 30 mins by LC-UV analysis. It is filed as ADME. An outline of the steps: as §4
Series [11] deals with Liver microsome. The experiment in a line: Drug metabolism in human liver microsomes assessed as N-glucuronide-triclocarban formation incubated for 5 mins prior to UDPGA addition measured after 30 mins by LC-UV-ESI-MS/MS analysis. The conditions noted are these: 0.5 h. Format: ADME. An outline of the steps:
as §3

As usually defined, the Km is the concentration of substrate that gives half-maximal velocity. One may read the Vmax as the rate approached at saturating substrate. For the compound `O=C(Nc1ccc(Cl)c(Cl)c1)Nc1ccc(Cl)cc1O`, the Km at 0.5 h in [1] was 3.29 µM. For the same compound, the Vmax in series [2] was determined as 9.42 nmol/min/mg. Also, the CLH in series [3] came out at 19100 µL/min/mg.
As for `O=C(Nc1ccc(Cl)cc1)Nc1ccc(Cl)c(Cl)c1` [TRICLOCARBAN], the Drug metabolism result in series [4] is “metabolite_detected”; in series [5], “metabolite_not_detected”; in series [6], “metabolite_not_detected”; in series [8] it was “metabolite_not_detected”; in series [9] it was “metabolite_not_detected”; in series [10], “metabolite_not_detected”. Besides, the Drug metabolism result in series [11] is listed as “metabolite_detected”. Further, the Drug excretion entry in series [7] is “metabolite_detected”.
